A selection: hits, their analogues and other compounds. The true share with any hit is near 1.9%.
PP1 counter – counter-screen for PP5 inhibitors: inhibitors of human PP1-alpha; P62136; purified PP1alpha, OMFP fluorescence; inhibition, % at 6.7 µM; hit rate 0.9% among 320,000; AID 2235;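 active = inhibition above the mean inhibition of all tested compounds plus 3 SD, computed separately for each screening campaign, cut at about 15% in these data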
PP5 primary – blocks human protein phosphatase 5 activity; P53041; purified PP5c, OMFP substrate fluorescence; inhibition, % at 6.7 µM; hit rate 0.18% among 320,000;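 active = inhibition above the campaign's mean inhibition across all tested compounds plus 3 SD, cut at about 9.5% in these data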;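 also: 0% = DMSO only and 100% = 100 µM cantharidin control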
Target sequence (P53041 whole entry, looked up): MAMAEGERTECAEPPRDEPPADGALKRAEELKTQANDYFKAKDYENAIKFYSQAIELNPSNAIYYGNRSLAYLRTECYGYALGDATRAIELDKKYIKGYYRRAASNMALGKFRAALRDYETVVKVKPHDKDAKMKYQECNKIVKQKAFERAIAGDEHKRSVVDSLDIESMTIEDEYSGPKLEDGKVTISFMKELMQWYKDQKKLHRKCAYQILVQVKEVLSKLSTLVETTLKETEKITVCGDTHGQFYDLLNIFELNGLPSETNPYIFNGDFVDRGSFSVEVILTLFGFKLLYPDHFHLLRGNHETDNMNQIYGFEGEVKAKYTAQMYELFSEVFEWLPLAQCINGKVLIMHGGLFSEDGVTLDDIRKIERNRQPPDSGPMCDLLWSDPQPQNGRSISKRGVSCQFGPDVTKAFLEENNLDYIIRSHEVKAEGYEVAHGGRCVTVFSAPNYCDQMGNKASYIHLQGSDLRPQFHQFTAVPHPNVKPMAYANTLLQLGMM
HIF activator – HIF pathway transcriptional activation; U2OS HRE-luciferase reporter, luminescence; normalized: DMSO 0%, desferrioxamine 100%; activation, % at 7.5 µM (by protocol); hit rate 0.32% among 300,000; AID 1910;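 active = mean activation of at least 10% of the iron chelator positive control signal, with at least half of replicates also reaching 10%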
NS3 helicase inh – blocks Hepatitis C virus NS3 helicase unwinding; NS3 helicase DNA unwinding, Cy5 molecular beacon fluorescence; inhibition, % at 10.9 µM; hit rate 0.56% among 290,000; AID 1800;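 active = inhibition above the mean of all tested compounds plus 3 SD, set per campaign, cut at about 35% in these data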;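 also: 0% = DMSO wells and 100% = thioflavine S control wells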
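Test system: hepatitis C virus NS3 helicase domain fragment enzyme. Also added: annealed dual-labelled DNA beacon duplex, ATP-started. Timing: 60 min unwinding reaction at 25 °C after ATP addition. Technique: Cy5 fluorescence. Measure: % inhibition of unwinding.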
DNA FID counter-1 – fluorescent intercalator displacement, NS3 helicase counter-screen; DNA fluorescent intercalator displacement, fluorescence; inhibition, % at 7.9 µM; hit rate 0.17% among 290,000;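 also: 0% = vehicle and 100% = reference compound; higher means more ethidium bromide displaced from hairpin DNA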
NS3 hel confirm – confirmation of Hepatitis C virus NS3 helicase inhibitors; shares compounds with NS3 helicase inh; NS3 helicase DNA unwinding, Cy5 molecular beacon fluorescence; inhibition, % at 10.9 µM; hit rate 31% among 1,600; AID 1943;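 active = inhibition above the mean of all tested compounds plus 3 SD, cutoff set per campaign, cut at about 36% in these data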
DNA FID counter-2 – displaces DNA intercalator in HCV helicase counter-screen. shares compounds with NS3 helicase inh. DNA fluorescent intercalator displacement, fluorescence. inhibition, % at 7.9 µM. hit rate 4% among 1,600. AID 1945;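 also: 0% = vehicle and 100% = reference compound; higher means more displacement of ethidium bromide from the DNA hairpin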
FID counter DR – counter-screen for HCV NS3 helicase inhibitors: DNA intercalator displacement dose response | shares compounds with NS3 helicase inh | fluorescent intercalator displacement from DNA, fluorescence | IC50, µM | 120 tested, under 10 active | AID 2172; call rule not given here
An asterisk follows results filed as active; · = no result shown. Rule as the data show it, unless noted: active = inhibition above about 37%; inactive = the rest.

SMILES	PP1 counter	PP5 primary	HIF activator	NS3 helicase inh	DNA FID counter-1	NS3 hel confirm	DNA FID counter-2	others
CCC(=O)NC(c1cccs1)c1cc([N+](=O)[O-])c2cccnc2c1O (stereo not given)	12	3	6	-1	-15	·	·
NC(=S)N/N=C/c1ccc(C23CC4CC(CC(C4)C2)C3)cc1	6	4	-22	56*	-26	37*	-6	FID counter DR=>79
CCOC(=O)c1cc2c(ccn2C)n1CC(=O)N1CCN(c2ccccc2OC)CC1	·	·	-1	-1	-24	·	·
O=C(NNC(=O)c1ccccc1-n1cccc1)c1ccc(Cl)nc1	-9	-1	·	·	·	·	·
Cc1cc(C)n(-c2c(F)c(F)c(CN3CCOCC3)c(F)c2F)n1	-6	-2	0	-8	-4	·	·
CCN(CC)CCN1C(=O)C(=O)/C(=C(/O)c2ccc(S(=O)(=O)N3CCOCC3)cc2)C1c1ccc(C(C)(C)C)cc1 (stereo not given)	5	-1	0	46*	-26	-6	-21
CCOc1ccccc1N1CCN(c2nc(N)c(C#N)c(CC#N)c2C#N)CC1	3	2	0	36*	-23	-18	-10
CC1CCCN(C(=O)CCS(=O)(=O)c2ccc3c(c2)NC(=O)C(C)S3)C1 (stereo not given)	-4	-1	0	44*	-42	-16	-24
C/C(CC(=O)Nc1cc(C)ccn1)=N\NC(=O)c1ccc(C(C)(C)C)cc1	2	0	1	2	-27	·	·
Cc1cc(C)nc(OC(C(=O)O)C(OCCc2ccccc2)(c2ccccc2)c2ccccc2)n1 (stereo not given)	-1	1	-2	37*	-33	107*	8
CCc1ccc(N2CSC3=C(C#N)C(c4cccs4)CC(=O)N3C2)cc1 (stereo not given)	7	0	1	27	-17	·	·
Cc1c(NC(=O)C(C)OC(=O)c2c3c(nc4ccccc24)CCC3)c(=O)n(-c2ccccc2)n1C (stereo not given)	-1	-2	0	39*	-24	-25	-28
COc1ccc(-c2nc(=S)c3c([nH]2)Oc2ccc(C)cc2C3)cc1O	-1	0	0	53*	-26	12	-16
Cc1[nH]c(C)c(S(=O)(=O)N2CCN(c3ccc(Cl)cc3)CC2)c1C(=O)N1CCCC1	-3	-3	·	-4	-30	·	·
O=C1OC(/C=C/c2ccc(Cl)cc2)=NC/1=C/c1ccco1	4	-2	1	41*	-17	-2	3
COc1ccc(CN2CCN(Cc3ccc(CO)o3)CC2CCO)cc1C (stereo not given)	-5	-1	-1	13	-4	·	·
CCOc1ccc(-n2ccc(=O)c(C(=O)Nc3ccc(S(=O)(=O)Nc4nccs4)cc3)n2)cc1	7	3	0	37*	-23	-19	-2
COc1cc(/C=C2/C(=O)NN(c3ccc(F)cc3)C2=O)cc(Cl)c1O	1	3	-2	36*	-10	34	7
COc1ccc(NC(=O)C2CCCNC2=O)cc1 (stereo not given)	·	·	0	2	1	·	·
O=C(/C=C/c1ccoc1)c1ccccc1O	1	1	0	-2	-1	·	·
O=C(O)c1ccc(-n2cccc2/C=C2/NC(=O)N(c3cccc(Cl)c3)C2=O)cc1	·	·	·	41*	-31	70*	-17	FID counter DR=>79
O=C(C1CCN(Cc2ccc(F)cc2)CC1)N(CCc1ccccc1)Cc1ccccc1	1	1	0	-24	8	·	·
COc1ccc(-n2ncc3c(NCCCN4CCOCC4)ncnc32)cc1	-2	1	2	6	2	·	·
Cc1cc(N2C(=O)C(O)=C(C(=O)c3cc4ccccc4o3)C2c2ccc(Br)cc2)no1 (stereo not given)	26*	2	1	42*	-11	122*	0
Cc1cc(O)c(C(=O)/C=C/c2ccccc2)c(=O)o1	·	·	-15	43*	-37	-11	2
SMILES	PP1 counter	PP5 primary	HIF activator	NS3 helicase inh	DNA FID counter-1	NS3 hel confirm	DNA FID counter-2	others
O=C(CN1C(=O)NC2(CCc3ccccc32)C1=O)c1c[nH]c2ccccc12 (stereo not given)	-3	0	0	·	·	·	·
Cc1c(NC(=O)COC(=O)c2ccccc2Cl)c(=O)n(-c2ccccc2)n1C	-4	-1	0	108*	-1	-11	-1
CCS(=O)(=O)C1=NN2C(=N)/C(=C\c3ccc(OCCOc4cccc(OC)c4)c(OC)c3)C(=O)N=C2S1	16*	3	1	46*	6	63*	13
COc1ccc(OC)c(C2C(C(=O)c3cc4ccccc4o3)=C(O)C(=O)N2c2cc(C)on2)c1 (stereo not given)	21*	2	0	37*	-17	80*	-6	FID counter DR=>79
O=C(/C=C/c1ccco1)Nc1sc2c(c1C(=O)O)CCC2	3	2	0	47*	-7	19	19
Cc1cc(C)c2nc(N(CCCN(C)C)C(=O)c3ccc(S(=O)(=O)N4CCCCCC4)cc3)sc2c1	7	4	0	·	·	·	·
N#Cc1c(NC(=O)/C=C/c2ccco2)sc2c1CCCC2	6	1	7	34	-16	·	·
CN(C)c1ccc(N=C/C=C2/N(C)c3ccccc3C2(C)C)cc1	·	·	1	36*	-3	-13	42*
O=C1OCC(c2ccccc2)=C1c1ccccc1	2	0	1	-1	-9	·	·
CC(C)c1ccc2oc(-c3ccc(NC(=O)c4ncn[nH]4)cc3)nc2c1	10	3	1	-4	-6	·	·
CCN(CC)c1ccc(C=Nc2ccc(N(C)C)cc2)c(O)c1	1	5	1	37*	-3	3	5
CNC[C@@H](CC1CCCCC1)NC[C@H](CC(C)C)NCCc1cccc(C(F)(F)F)c1	13	2	-5	-90	35	·	·
CCOC(=O)C1CCN(C(=O)Nc2ccc3c(c2)nc(C)n3C)CC1	-3	3	·	-6	0	·	·
CCN(CC)S(=O)(=O)c1ccc(OC(C)C)c(NC(=O)c2c3c(nc4ccccc24)CCN(Cc2ccccc2)C3)c1	9	0	0	-16	21	·	·
Cc1c(N(C)S(=O)(=O)c2cccc(C(=O)NC(C)C)c2)c(=O)n(-c2ccccc2)n1C	0	1	0	13	-19	·	·
O=C(O)c1cccc(-n2cccc2/C=C/[N+](=O)[O-])c1	5	-1	0	41*	-21	41*	13
Cc1nn(CCc2nc(-c3ccco3)cs2)c2[nH]c(=O)cc(C(F)(F)F)c12	-3	-1	0	46*	-17	72*	-11
O=C(c1ccccc1)c1coc2c1C(=O)c1ccccc1C2=O	0	1	2	11	1	·	·
NC(=O)c1sc2nc(-c3ccco3)ccc2c1N	-2	2	1	74*	-10	-6	0
C/C(=N\NC(=O)COc1ccc(C)cc1[N+](=O)[O-])c1cccs1	-3	-2	1	-6	6	·	·
O=C(NC(Cc1ccccc1)C(=O)O)/C(=C\c1ccc(Cl)cc1)NC(=O)c1ccco1 (stereo not given)	2	4	-1	12	-47	·	·
COc1ccc([C@H]2CC(=O)C=C(c3ccc(Oc4ccccc4)cc3)C2)cc1OC	-1	3	·	·	·	·	·
